MT1-MMP act inh – blocks activation of human MT1-MMP | P50281 | HT1080 RFP-PRO-GFP cells, GFP/RFP ratio fluorescence, overnight; percent of plate control window, DMSO zero | GFP/RFP ratio change, % at 20 µM | 360,000 compounds, 0.061% hits | AID 651647;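 active = GFP/RFP ratio change of at least 30% with cell ATP level not reduced by more than half and red fluorescence within 50% of control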
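Material: RFP-PRO-GFP reporter HT1080 cells. Dosing: single-point 20 µM compound, 1% DMSO. Controls: DMSO and RFP-L50D-GFP cell wells. Timing: cells overnight before dosing, compound overnight, 37 °C, 5% CO2. Measure: GFP/RFP fluorescence ratio.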
PREPL inhibitor – inhibits the human prolyl oligopeptidase-like enzyme; 320,000 compounds, 0.68% hits; recombinant PREPL, fluorescence polarization activity-based probe; Q4J6C6; inhibition, % at 5.96 µM;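 note: 0% = enzyme with DMSO and 100% = wells lacking enzyme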
eLon inh – inhibits E. coli Lon protease | P0A9M0 | purified E. coli Lon protease, fluorescence polarization | inhibition, % at 7.94 µM | 360,000 compounds, 0.42% hits | AID 602123; in the data active = inhibition above about 13%, passing the limit was not always enough;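 note: 0% = enzyme with probe and DMSO and 100% = no enzyme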
Target sequence (P0A9M0 whole entry, looked up): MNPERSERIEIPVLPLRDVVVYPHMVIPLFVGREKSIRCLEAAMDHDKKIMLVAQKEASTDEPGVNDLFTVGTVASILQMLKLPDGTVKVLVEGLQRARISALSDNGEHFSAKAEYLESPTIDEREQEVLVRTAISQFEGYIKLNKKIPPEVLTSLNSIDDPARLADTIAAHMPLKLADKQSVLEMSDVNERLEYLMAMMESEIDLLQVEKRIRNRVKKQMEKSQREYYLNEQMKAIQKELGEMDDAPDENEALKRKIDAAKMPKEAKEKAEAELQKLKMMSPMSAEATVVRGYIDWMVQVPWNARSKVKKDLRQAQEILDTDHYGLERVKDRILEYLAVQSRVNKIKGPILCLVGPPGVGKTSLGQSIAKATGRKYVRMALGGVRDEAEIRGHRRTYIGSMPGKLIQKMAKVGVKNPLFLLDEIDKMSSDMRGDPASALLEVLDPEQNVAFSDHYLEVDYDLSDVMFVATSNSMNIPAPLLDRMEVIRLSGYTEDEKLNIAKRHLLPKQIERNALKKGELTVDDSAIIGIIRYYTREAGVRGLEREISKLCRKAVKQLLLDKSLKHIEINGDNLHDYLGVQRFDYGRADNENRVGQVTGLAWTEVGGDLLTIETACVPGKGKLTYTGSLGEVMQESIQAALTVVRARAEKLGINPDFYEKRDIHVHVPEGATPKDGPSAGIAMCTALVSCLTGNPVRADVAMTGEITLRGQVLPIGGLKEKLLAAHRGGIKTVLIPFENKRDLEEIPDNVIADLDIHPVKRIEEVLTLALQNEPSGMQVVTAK
hiPSC survival – enhancers of human iPSC single-cell survival; hiPSC single-cell survival, ATPlite luminescence; 100% = ROCK inhibitor wells, 0% = DMSO; 360,000 compounds, 0.044% hits; survival enhancement, % at 20 µM; in the data active = survival enhancement above about 18%;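 note: cells exposed to compounds for 16 hours before the ATP read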
TbMetRS inhib – Trypanosoma brucei MetRS inhibition; purified T. brucei MetRS, ATP depletion, Kinase-Glo luminescence; inhibition, % at 11.9 µM; 360,000 compounds, 0.4% hits;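 active = inhibition above a per-plate cutoff of the control wells' mean inhibition plus 3 SD, cut at about 5.5% in these data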;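 note: 0% = DMSO wells median and 100% = median of wells with control inhibitor compound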
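assay system = parasite MetRS enzyme | timing = 15 min preincubation, 2 h reaction, all 25 °C | evaluation = percent inhibition relative to median high and low control wells | medium = HEPES buffer containing pyrophosphatase, BSA, spermine, DTT | compound = single dose, 11.9 µM final nominal, 0.9% final DMSO | detection = Kinase-Glo luminescence, ATP depletion format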
SKN-1 block – blocks SKN-1 activity in C. elegans. C. elegans VP596 Pgst-4::GFP/RFP ratio, acrylamide-induced, 24 h. inhibition, % at 21.8 µM. 360,000 compounds, 0.49% hits. AID 624304;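 active = interference check ratio from 0.5 to 1.5 plus GFP to RFP signal ratio inhibition reaching or exceeding a fixed threshold, cut at about 30% in these data, passing the limit was not always enough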
PREPL confirm – confirmation of human PREPL enzyme inhibitors; shares compounds with PREPL inhibitor; recombinant PREPL, fluorescence polarization activity probe; inhibition, % at 5.96 µM; 2,000 compounds, 67% hits;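 note: 0% = protein with DMSO and 100% = wells lacking protein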
Starred values were filed as active, the others as inactive; . = not tested or not shown. This is a sample that favours compounds with a hit; in the whole collection about 1.8% have one here. Cut-off read from the data, not from the text of the source, unless noted: active = inhibition above about 43%; inactive = the rest.

SMILES	MT1-MMP act inh	PREPL inhibitor	eLon inh	hiPSC survival	TbMetRS inhib	SKN-1 block	PREPL confirm
COc1cccc(NC(=O)CN2C(=O)COc3ccc(Cl)cc32)c1	8	-1	-5	-1	0	1	.
CCCN1CNc2c(c(=O)[nH]c(=S)n2CCc2ccccc2)C1	2	1	-4	0	-1	-4	.
O=[N+]([O-])c1ccccc1N=Nc1ccc(O)cc1O	12	.	3	-1	0	30	.
O=C1NC(=S)S/C1=C/c1ccc(OC(=O)c2ccco2)cc1	-12	65*	-92	0	0	6	69*
O=C(CSc1nc2ccccc2[nH]1)Nc1ccccc1F	-5	-6	4	4	-1	-1	.
O=C(Nc1ccc(Cl)c(Cl)c1)C1C2C=CC3(O2)C1C(=O)N(CCN1CCCCC1)C3C(=O)NC1CCCCC1 (centres undefined)	4	50*	-10	-1	0	30	52*
O=C(COC(=O)Cc1ccc(S(=O)(=O)N2CCOCC2)s1)Nc1ccccc1	-2	4	0	4	0	0	.
COc1ccc(-c2c[n+]3c4n2CCCCC4=C(c2ccccc2)C3)cc1	-12	54*	-11	-3	0	15	38
CC(=O)N1CCN(c2ccc(NCc3ccc(F)cc3)cc2)CC1	4	67*	2	2	0	-7	39
COc1cc(/C=C2\SC(=S)N(NC(=O)c3ccccc3O)C2=O)ccc1O	-3	-157	-126	0	4	14	.
CCOC(=O)c1c(C)[nH]c(C)c1S(=O)(=O)NCC1CCN(Cc2ccccc2OC)CC1	2	-9	0	0	0	4	.
Cc1ccc2c(CN3CCC(C)CC3)cc(=O)oc2c1C	-2	.	3	-1	-1	10	.
CC12CNCC(C)(CN(C(c3ccccc3)c3ccccc3)C1)C2	4	46*	8	-6	-2	7	13
CC(=O)N1CCC(C(=O)N2c3ccccc3N=C(c3ccc4c(c3)OCO4)C2C(=O)NCc2ccccc2)CC1 (centres undefined)	6	.	.	.	-1	-3	.
COc1ccc(Nc2nc(-c3sc(N)nc3C)cs2)cc1	0	50*	-9	-5	0	26	26
CCN(C(=O)CSc1nnc(C2CC2)n1-c1ccccc1)C1CCS(=O)(=O)C1 (centres undefined)	-1	-1	-4	-1	0	12	.
C[C@@H]1NC(=O)[C@H](CCCN=C(N)N)NC(=O)c2cc([N+](=O)[O-])cc(I)c2NCCC[C@@H](C(N)=O)NC1=O	8	43*	-5	1	0	11	22
CC(C)=CC(=O)N1CCC(Oc2cccc(C(=O)NCc3ccccn3)c2)CC1	2	.	-1	-1	0	-5	.
Cc1ccc(/C=C/C(=O)NC(=S)Nc2ccc(S(=O)(=O)Nc3cc(C)on3)cc2)cc1	1	-11	-3	-1	0	-6	.
CCC(CN(C)C)Oc1cc(NCc2ccccc2)c2ncn(C(C)C)c2c1 (centres undefined)	-16	63*	-1	-3	0	10	51*
O=C1CC2(CCN(C(=O)c3c(F)cccc3F)CC2)Oc2ccccc21	-2	16	3	0	0	12	.
Cc1cc(N/N=C/c2ccc(O)cc2)c2cccc(C)c2n1	-1	59*	-3	-1	0	13	56*
COCCCn1c(SCCc2ccccc2)nc2cc(OC)c(OC)cc2c1=N	2	46*	1	0	-1	3	42
C[C@@H]1CN([C@H](C)CO)C(=O)Cc2cc(NS(=O)(=O)c3ccc(F)cc3)ccc2O[C@H]1CN(C)Cc1ccc(C(=O)O)cc1	4	16	-7	-1	0	2	.
Cc1c(CCOC(=O)c2cc([N+](=O)[O-])cc([N+](=O)[O-])c2)sc[n+]1CC(=O)c1ccccc1	0	56*	-6	-3	0	7	50*
SMILES	MT1-MMP act inh	PREPL inhibitor	eLon inh	hiPSC survival	TbMetRS inhib	SKN-1 block	PREPL confirm
Cn1c(N/N=C/c2c[nH]c3ccccc23)nc2ccccc21	10	53*	7	-7	1	18	65*
COc1ccc(N2CCN(C(=O)c3ccc(C)cc3)CC2)c([N+](=O)[O-])c1	4	8	5	0	2	7	.
COc1ccc(C(C)(O)c2nc(-c3cccc(O)c3)cs2)cc1 (centres undefined)	-8	.	5	3	0	16	.
O=C(c1ccc(Br)o1)N1CCC(Cc2ccccc2)CC1	-2	5	-23	0	0	-4	.
COc1cc(/C=C2\C(=O)N(c3ccc(S(N)(=O)=O)cc3)N=C2C)ccc1OC(=O)c1ccco1	6	54*	15	-2	0	-6	83*
CCN1CCN(c2cc(C)c3cc(NC(=O)c4ccc5c(c4)OCO5)ccc3n2)CC1	-1	44*	-4	-1	0	-2	20
CCCCn1c(SCC(=O)Nc2nnc(C)s2)nc2c1c(=O)n(C)c(=O)n2C	4	0	-3	2	0	8	.
COC(=O)c1cnc2ccccc2n1	1	-11	38	0	-1	4	.
CCOC(=O)c1c(N)nn(C(=O)C(C)C)c1-c1ccccc1	-4	-10	-8	-3	-1	6	.
Cn1c(SCc2nc3ccccc3[nH]2)nnc1-c1cccnc1	2	-2	-3	1	0	-4	.
Cc1ccc(-n2nc(C(=O)NN)c(C)c(C#N)c2=O)cc1Cl	3	66*	-1	-1	0	14	34

Source: PubChem
